From ChEMBL document CHEMBL1151204, “Hypoglycemic effect and antioxidant potential of kaempferol-3,7-O-(alpha)-dirhamnoside from Bauhinia forficata leaves” (J Nat Prod, 2004)
Calls of active or inactive are those of the source. The calls are words filed in the database; no cut-off is given here.

What was measured:
Liver microsomes [1] = test: Antioxidant activity in Wistar rat liver microsomes assessed as inhibition of ascorbyl radical-induced lipid peroxidation by TBARS assay; type: functional, Microsome
Procedure, shortened: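 Microsomes from male Wistar rat liver, isolated by differential centrifugation with calcium aggregation and stored at -70 °C; protein by Lowry, fixed at 2 mg/mL. Ascorbyl-radical peroxidation started with 25 µM FeSO4 plus 500 µM ascorbate. TBARS read with extinction coefficient 1.56 × 10^5 M-1 cm-1; IC50 derived; mean ± SEM, n = 3 in duplicate.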

Liver microsomes [2] = test: Antioxidant activity in Wistar rat liver microsomes assessed as inhibition of hydroxyl radical-induced lipid peroxidation by TBARS assay; type: functional, Microsome
Procedure, shortened: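 Male Wistar rat liver microsomes, isolated by differential centrifugation with calcium aggregation and stored at -70 °C, at 2 mg protein/mL in 0.1 M KH2PO4 pH 7.4. Hydroxyl-radical peroxidation started with 25 µM FeCl2, 2.8 mM H2O2 and 100 µM sodium ascorbate. TBARS read with extinction coefficient 1.56 × 10^5 M-1 cm-1; IC50 derived; mean ± SEM, n = 3 in duplicate.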

[3] = Antioxidant activity in 1-alpha-phosphatidylcholine liposome assessed as inhibition of ascorbyl radical-induced lipid peroxidation by TBARS assay; type: functional
Procedure, shortened: (§1)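 Egg-yolk phosphatidylcholine or soybean asolectin bilayer liposomes made by cholate/deoxycholate solubilisation then dialysis; lipid 12.5 mg/mL. Ascorbyl-radical peroxidation started with 25 µM FeSO4 plus 500 µM ascorbate. TBARS read with extinction coefficient 1.56 × 10^5 M-1 cm-1; IC50 derived; mean ± SEM, n = 3 in duplicate.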

[4] = Antioxidant activity in asolectin liposome assessed as inhibition of ascorbyl radical-induced lipid peroxidation by TBARS assay; type: functional; procedure, shortened: as §1
Rattus norvegicus [5] = test: Hypoglycemic activity in normal 16 hrs fasted Wistar rat assessed as reduction in serum glucose level at 50 mg/kg, po after 1 hr by glucose oxidase method; type: functional
Procedure, shortened: (§2)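 Male Wistar rats, 160–190 g, fasted ≥16 h with free water. Groups: control, vehicle (0.5 mL 1% EtOH–H2O) and compound by oral gavage. Retro-orbital blood drawn and centrifuged; serum glucose by glucose oxidase at 0, 1, 2 and 3 h. Mean ± SEM, n = 6 in duplicate, compared with the 0 h value.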

Rattus norvegicus [6] = test: Hypoglycemic activity in normal 16 hrs fasted Wistar rat assessed as reduction in serum glucose level at 100 mg/kg, po after 1 hr by glucose oxidase method; type: functional; procedure, shortened: as §2
Rattus norvegicus [7] = test: Hypoglycemic activity in normal 16 hrs fasted Wistar rat assessed as reduction in serum glucose level at 200 mg/kg, po after 1 hr by glucose oxidase method; type: functional; procedure, shortened: as §2
Rattus norvegicus [8] = test: Hypoglycemic activity in normal 16 hrs fasted Wistar rat assessed as reduction in serum glucose level at 50 mg/kg, po after 2 hrs by glucose oxidase method; type: functional; procedure, shortened: as §2
Rattus norvegicus [9] = test: Hypoglycemic activity in normal 16 hrs fasted Wistar rat assessed as reduction in serum glucose level at 100 mg/kg, po after 2 hrs by glucose oxidase method; type: functional; procedure, shortened: as §2
Rattus norvegicus [10] = test: Hypoglycemic activity in normal 16 hrs fasted Wistar rat assessed as reduction in serum glucose level at 200 mg/kg, po after 2 hrs by glucose oxidase method; type: functional; procedure, shortened: as §2
Rattus norvegicus [11] = test: Hypoglycemic activity in normal 16 hrs fasted Wistar rat assessed as reduction in serum glucose level at 50 mg/kg, po after 3 hrs by glucose oxidase method; type: functional; procedure, shortened: as §2
Rattus norvegicus [12] = test: Hypoglycemic activity in normal 16 hrs fasted Wistar rat assessed as reduction in serum glucose level at 100 mg/kg, po after 3 hrs by glucose oxidase method; type: functional; procedure, shortened: as §2
Rattus norvegicus [13] = test: Hypoglycemic activity in normal 16 hrs fasted Wistar rat assessed as reduction in serum glucose level at 200 mg/kg, po after 3 hrs by glucose oxidase method; type: functional; procedure, shortened: as §2
Rattus norvegicus [14] = test: Hypoglycemic activity in diabetic 16 hrs fasted Wistar rat assessed as reduction in alloxan-induced serum glucose level at 50 mg/kg, po after 1 hr by glucose oxidase method; type: functional
Procedure, shortened: (§3)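 Male Wistar rats, 160–190 g. Alloxan monohydrate 60 mg/kg i.v. in 0.9% NaCl given after an overnight fast. Rats with serum glucose 25–30.5 mmol/L at 72 h were fasted and randomized to diabetic, vehicle (0.5 mL 1% EtOH–H2O) or compound groups. Compound given by oral gavage. Retro-orbital serum glucose by glucose oxidase at 0, 1, 2 and 3 h. Mean ± SEM, n = 6 in duplicate, compared with 0 h.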

Rattus norvegicus [15] = test: Hypoglycemic activity in diabetic 16 hrs fasted Wistar rat assessed as reduction in alloxan-induced serum glucose level at 100 mg/kg, po after 1 hr by glucose oxidase method; type: functional; procedure, shortened: as §3
Rattus norvegicus [16] = test: Hypoglycemic activity in diabetic 16 hrs fasted Wistar rat assessed as reduction in alloxan-induced serum glucose level at 200 mg/kg, po after 1 hr by glucose oxidase method; type: functional; procedure, shortened: as §3
Rattus norvegicus [17] = test: Hypoglycemic activity in diabetic 16 hrs fasted Wistar rat assessed as reduction in alloxan-induced serum glucose level at 50 mg/kg, po after 2 hrs by glucose oxidase method; type: functional; procedure, shortened: as §3
Rattus norvegicus [18] = test: Hypoglycemic activity in diabetic 16 hrs fasted Wistar rat assessed as reduction in alloxan-induced serum glucose level at 100 mg/kg, po after 2 hrs by glucose oxidase method; type: functional; procedure, shortened: as §3
Rattus norvegicus [19] = test: Hypoglycemic activity in diabetic 16 hrs fasted Wistar rat assessed as reduction in alloxan-induced serum glucose level at 200 mg/kg, po after 2 hrs by glucose oxidase method; type: functional; procedure, shortened: as §3
Rattus norvegicus [20] = test: Hypoglycemic activity in diabetic 16 hrs fasted Wistar rat assessed as reduction in alloxan-induced serum glucose level at 50 mg/kg, po after 3 hrs by glucose oxidase method; type: functional; procedure, shortened: as §3
Rattus norvegicus [21] = test: Hypoglycemic activity in diabetic 16 hrs fasted Wistar rat assessed as reduction in alloxan-induced serum glucose level at 100 mg/kg, po after 3 hrs by glucose oxidase method; type: functional; procedure, shortened: as §3
Rattus norvegicus [22] = test: Hypoglycemic activity in diabetic 16 hrs fasted Wistar rat assessed as reduction in alloxan-induced serum glucose level at 200 mg/kg, po after 3 hrs by glucose oxidase method; type: functional; procedure, shortened: as §3
Rattus norvegicus [23] = test: Hypoglycemic activity in 16 hrs fasted Wistar rat assessed as reduction in serum glucose level at 100 mg/kg, po measured after 30 mins of glucose challenge by oral glucose tolerance test; type: functional
Procedure, shortened: (§4)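 Male Wistar rats, 160–190 g, fasted ≥16 h with water allowed. Oral gavage of glucose 4 g/kg alone or with compound 100 mg/kg. Controls: untreated rats and tolbutamide 100 mg/kg. Blood drawn from the retro-orbital plexus before and at 30, 60, 90 and 180 min after the load. Serum glucose by glucose oxidase; mean ± SEM, n = 3 in duplicate.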

Rattus norvegicus [24] = test: Hypoglycemic activity in 16 hrs fasted Wistar rat assessed as reduction in serum glucose level at 100 mg/kg, po measured after 60 mins of glucose challenge by oral glucose tolerance test; type: functional; procedure, shortened: as §4
Rattus norvegicus [25] = test: Hypoglycemic activity in 16 hrs fasted Wistar rat assessed as reduction in serum glucose level at 100 mg/kg, po measured after 90 mins of glucose challenge by oral glucose tolerance test; type: functional; procedure, shortened: as §4
Rattus norvegicus [26] = test: Hypoglycemic activity in 16 hrs fasted Wistar rat assessed as reduction in serum glucose level at 100 mg/kg, po measured after 180 mins of glucose challenge by oral glucose tolerance test; type: functional; procedure, shortened: as §4
[27] = tested on: Radical scavenging activity; test: Antioxidant activity assessed as DPPH radical scavenging activity; type: functional
Procedure, shortened: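 DPPH in EtOH, 200 μM, in the medium; radical loss read as absorbance decrease at 515 nm.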

Lung [28] = test: Antioxidant activity in Wistar rat lung assessed as half maximal inhibition of myeloperoxidase; type: functional, tissue-based
Procedure, shortened: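 Enzyme source: rat lung homogenised in ice-cold phosphate buffer. Activity was read as the slope of absorbance at 450 nm with o-dianisidine-2HCl and H2O2 and converted to units against a standard curve of commercial enzyme. Each concentration point was monitored kinetically, and the concentration giving half-maximal inhibition (K0.5) was taken from the inhibition curve.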

Lung [29] = test: Antioxidant activity in Wistar rat lung assessed as maximal inhibition of myeloperoxidase at 400 uM

O=c1c(O)c(-c2ccc(O)c(O)c2)oc2cc(O)cc(O)c12 [QUERCETIN]
IC50 (Liver microsomes [1]): 125 µM | IC50 (Liver microsomes [2]): 7.5 µM | IC50 [3]: 80 µM | IC50 [4]: 80 µM

C[C@@H]1O[C@@H](Oc2cc(O)c3c(=O)c(O[C@@H]4O[C@@H](C)[C@H](O)[C@@H](O)[C@H]4O)c(-c4ccc(O)cc4)oc3c2)[C@H](O)[C@H](O)[C@H]1O [KAEMPFERITRIN]
Activity (Rattus norvegicus [5]): 5.5 mmol/L | Activity (Rattus norvegicus [6]): 5.4 mmol/L | Activity (Rattus norvegicus [7]): 4.5 mmol/L | Activity (Rattus norvegicus [8]): 5.9 mmol/L | Activity (Rattus norvegicus [9]): 5.5 mmol/L | Activity (Rattus norvegicus [10]): 5 mmol/L | Activity (Rattus norvegicus [11]): 6.2 mmol/L | Activity (Rattus norvegicus [12]): 6.2 mmol/L | Activity (Rattus norvegicus [13]): 5.1 mmol/L | Activity (Rattus norvegicus [14]): 23.5 mmol/L | Activity (Rattus norvegicus [15]): 24.3 mmol/L | Activity (Rattus norvegicus [16]): 22.4 mmol/L | Activity (Rattus norvegicus [17]): 25.2 mmol/L | Activity (Rattus norvegicus [18]): 24 mmol/L | Activity (Rattus norvegicus [19]): 22.2 mmol/L | Activity (Rattus norvegicus [20]): 25.3 mmol/L | Activity (Rattus norvegicus [21]): 24 mmol/L | Activity (Rattus norvegicus [22]): 22.4 mmol/L | Activity (Rattus norvegicus [23]): 9.5 mmol/L | Activity (Rattus norvegicus [24]): 8.8 mmol/L | Activity (Rattus norvegicus [25]): 8.2 mmol/L | Activity (Rattus norvegicus [26]): 6.7 mmol/L | IC50 [27]: 84 µM | K (Lung [28]): 86 µM | IC50 (Liver microsomes [1]): 320 µM | IC50 (Liver microsomes [2]): 85 µM | IC50 [3]: 112 µM | IC50 [4]: 223 µM | Activity (Lung [29]): Active

CCCCNC(=O)NS(=O)(=O)c1ccc(C)cc1 [TOLBUTAMIDE]
Activity (Rattus norvegicus [23]): 7.8 mmol/L | Activity (Rattus norvegicus [24]): 6.3 mmol/L | Activity (Rattus norvegicus [25]): 5.9 mmol/L | Activity (Rattus norvegicus [26]): 5.2 mmol/L
